High-throughput results as filed in PubChem.
CHRM4 agonist – human M4 muscarinic receptor agonists, primary screen, CHO-K1 cells, Fluo-8 calcium fluorescence. AID 624127, 2012. activation, % at 3 µM. CHO-K1 hM4/Gqi5; vehicle 0%, full acetylcholine response 100%. hit rate 0.14% among 360,000;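 active means activation above the run mean over all test wells plus 3 SD, cut at about 32% in these data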;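 further: peak over basal fluorescence ratio per well then scaled between controls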
Target sequence (P08173 whole entry, looked up): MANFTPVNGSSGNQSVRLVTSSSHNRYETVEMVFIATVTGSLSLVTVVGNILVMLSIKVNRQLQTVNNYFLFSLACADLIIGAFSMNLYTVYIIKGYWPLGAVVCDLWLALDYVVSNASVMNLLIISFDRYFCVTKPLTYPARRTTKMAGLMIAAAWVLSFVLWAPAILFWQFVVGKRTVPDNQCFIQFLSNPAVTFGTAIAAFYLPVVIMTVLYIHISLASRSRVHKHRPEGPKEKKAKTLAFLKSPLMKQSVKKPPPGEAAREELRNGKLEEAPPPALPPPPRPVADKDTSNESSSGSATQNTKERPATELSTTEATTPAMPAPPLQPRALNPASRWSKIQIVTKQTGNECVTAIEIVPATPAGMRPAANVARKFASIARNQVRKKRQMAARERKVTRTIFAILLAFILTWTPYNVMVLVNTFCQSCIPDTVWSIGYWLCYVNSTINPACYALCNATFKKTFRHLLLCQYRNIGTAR
M5 antag – human M5 muscarinic receptor antagonists, primary screen, CHO cells, Fluo-8 calcium fluorescence; Muscarinic acetylcholine receptor M5 (Homo sapiens), P08912; CHO-hM5 cells, ACh EC80; inhibition, % at 3 µM; hit rate 0.59% among 360,000; AID 624040, 2012;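 active means inhibition above a per-plate cutoff, the mean of that plate's test compounds plus 3 SD, cut at about 27% in these data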
CHRM4 PAM – human M4 muscarinic receptor positive allosteric modulators, primary screen, CHO-K1 cells, Fluo-8 calcium fluorescence; activation, % at 3 µM; Muscarinic acetylcholine receptor M4 (Homo sapiens), P08173; hit rate 0.4% among 360,000; CHO-K1 hM4/Gqi5, ACh EC20; 0% = ACh EC20, 100% = maximal ACh; AID 624126, 2012;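 active means activation above its plate's cutoff, the mean activation of sample wells plus 3 SD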
CHRM5 PAM – human M5 muscarinic receptor positive allosteric modulators, primary screen, CHO-K1 cells, Fluo-8 calcium fluorescence; Muscarinic acetylcholine receptor M5 (Homo sapiens), P08912; hit rate 0.3% among 360,000; CHO-K1 hM5, ACh EC20 PAM; 0% = ACh EC20, 100% = ACh EC100; activation, % at 3 µM; AID 624038, 2012;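 active means activation above the run cutoff, the mean activation of all test compounds plus 3 SD, cut at about 18% in these data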
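Assay system: CHO-K1 hM5 cells. Also added: acetylcholine at EC20 concentration, added after compound. Dosing: 3 µM, single dose. Times: compound preincubation 140 s before EC20 acetylcholine addition. Signal: Fluo-8 calcium fluorescence. Measure: % activation relative to EC20 and EC100 ACh responses. Repeats: singlicate, one well per test compound.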
M4 antag – human M4 muscarinic receptor antagonists, primary screen, CHO cells, Fluo-8 calcium fluorescence; inhibition, % at 3 µM; hit rate 0.73% among 360,000; Muscarinic acetylcholine receptor M4 (Homo sapiens), P08173; CHO-hM4 cells, ACh EC80; AID 624125, 2012;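 active means inhibition above its plate's cutoff, the mean inhibition of sample wells plus 3 SD, cut at about 27% in these data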
M5 ag – human M5 muscarinic receptor agonists, primary screen, CHO-K1 cells, Fluo-8 calcium fluorescence | Muscarinic acetylcholine receptor M5 (Homo sapiens), P08912 | CHO-K1 hM5 cells; 0% DMSO wells, 100% maximal acetylcholine response | activation, % at 3 µM | hit rate 0.19% among 360,000 | AID 624037, 2012;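 active means activation above the run's mean over test compounds plus 3 SD, cut at about 23% in these data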;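 further: signal is peak over basal fluorescence ratio across the kinetic read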
Large screens that a line does not name were inactive. The list is not random: actives were taken first. Their share in the collection is about 1.9%.

O=C(c1cc(COc2ccc3ncccc3c2)on1)N1CCCCCC1	M5 antag 27
Cc1ccc(NC(=O)CN2C(=O)NC(C)(CC(C)C)C2=O)cc1F (stereo not drawn)	none
CC(=NNC(=O)c1ccncc1)c1ccccc1O	none
COc1ccc(C(O)c2nc(-c3ccc(N(C)C)cc3)cs2)cc1 (stereo not drawn)	CHRM4 agonist 38
Cc1ccc(Nc2nc(-c3sc(N)nc3C)cs2)cc1	CHRM5 PAM 20.0
O=C(NCCc1ccc(Cl)cc1)C1=CC=CN2CCS(=O)(=O)N=C12	none
CCCCCCCCC[n+]1cccc2c3ccccc3ccc21	M5 antag 41, M4 antag 70
COc1cccc(CNC(=O)CCN2C(=O)[C@@H]3Cc4ccccc4CN3C2=O)c1	CHRM4 PAM 20
COc1ccc(-c2csc(C(O)c3ccc(F)cc3)n2)cc1 (stereo not drawn)	CHRM4 agonist 47
Cc1csc(NC(=O)C2CCN(S(=O)(=O)c3ccc4c(c3)oc(=O)n4C)CC2)n1	none
CCC(=O)N1Cc2cc(C(=O)Nc3nccs3)nc(-c3cccc(-c4ccccc4OC)c3)c2[C@H]1CCO	M4 antag 27
CCn1c(=O)c([N+](=O)[O-])c(N2CCOCC2)c2ccccc21	none
CC(C)(C)n1nnnc1C(c1cccs1)N1CCN(C/C=C/c2ccccc2)CC1 (stereo not drawn)	M5 antag 28
COc1cccc(CN(C)C(=O)c2cc(COc3ccc4ncccc4c3)on2)c1	M5 antag 40, M4 antag 34
CC1=C(C)/C(=N\OS(=O)(=O)c2ccccc2)C=CC1=O	M5 antag 30, M4 antag 67
Cc1ccc(NC(=O)c2nc(S(=O)(=O)Cc3ccccc3C)ncc2Cl)cc1C	M4 antag 36
CCOC(=O)C1CCCN(c2c(C(=O)c3ccccc3)cnc3ccc(OC)cc23)C1 (stereo not drawn)	M5 ag 31.7
CCOc1ccc(NS(=O)(=O)c2cc(OCC(N)=O)c(C)cc2Cl)cc1	CHRM4 PAM 27
CCOc1ccc(OCC(=O)N2CCOCC2)cc1	none
Nc1ccn([C@@H]2O[C@H](CN=C3NS(=O)(=O)c4ccccc43)[C@@H](O)[C@H]2O)c(=O)n1	none
CS(=O)(=O)N1CC2CCCN2c2ccc(C(F)(F)F)cc21 (stereo not drawn)	none
C(=C\c1ccccc1)/CN1CCN(C(c2cccc3ccccc23)c2nnnn2Cc2ccccc2)CC1 (stereo not drawn)	M5 antag 38
O=C(/C=C/c1ccccc1Cl)N1CCOCC1	none
COc1ccc(S(=O)(=O)N2CC3CCCN3c3cc(C(F)(F)F)ccc32)cc1 (stereo not drawn)	none
O=C(Nc1ccccc1)Nc1ccc(-n2ccc(C(F)(F)F)n2)cc1	M5 antag 50.6, M4 antag 44.9
COc1ccc(CCC(=O)Nc2sc(C(=O)N(C)C)c(C)c2C#N)cc1	none
O=C(NNC(=S)Nc1cccc(C(F)(F)F)c1)c1cccc(Cl)c1	M5 antag 45.7
COc1ccc(C(=O)N2CCN(c3ccc(C)c(C)c3)CC2)cc1OC	none
Cc1ccc(C)n1-c1ccc(C(=O)N2CCC(C(N)=O)CC2)cc1	none
CC(C)(Cc1cc(CC(C)(C)C(=O)O)cc(C(C)(C)C)c1)C(=O)O	none
CCOc1cc(/C=C2\COc3ccccc3C2=O)cc(Br)c1OCC(=O)N(C)C	M4 antag 28.6
O=C(Cn1c(=O)cnc2ccccc21)NCC(=O)Nc1ccc(F)c(F)c1	none
COC(=O)C(Cc1cncn1COCc1ccccc1)NC(=O)OC(C)(C)C (stereo not drawn)	none
O=C(O)c1nn(CC(=O)N2CCCCCC2)c(=O)c2ccccc12	none
COc1ccccc1NC(=O)CSc1ccc2nnc(CCNC(=O)c3ccccc3)n2n1	none
O=[N+]([O-])c1ccccc1C=NNc1ccccc1	none
O=P(CCO)(c1ccccc1)c1ccccc1	none
Cc1ccc(NC(=O)N2CCc3ccccc3C2)c(C)c1	CHRM4 PAM 19.0
COc1ccc(CCC(C)NC2C3CC4CC(C3)CC2C4)cc1 (stereo not drawn)	M4 antag 66
CCCCn1c(N)c(N(CC(C)C)C(=O)c2cccc(S(=O)(=O)N3CCCCC3)c2)c(=O)[nH]c1=O	CHRM4 PAM 22
Cc1ccc(S(=O)(=O)N2CCCC2C(=O)N2CCCCCC2)cc1 (stereo not drawn)	none
C=CCn1nc([N+](=O)[O-])nc1Sc1cccc2cccnc12	none
O=C(CCn1c(=S)[nH]c2ccccc2c1=O)NCC1CCCO1 (stereo not drawn)	CHRM4 PAM 19
O=C(NCCCCCCNC(=O)c1ccccc1O)c1ccccc1O	M5 antag 28
Cc1nc(N)c(C#N)c(-c2ccccc2Cl)c1C	CHRM4 PAM 29
Cc1csc(NC(=O)C(CC(C)C)NS(=O)(=O)c2ccc3c(c2)oc(=O)n3C)n1 (stereo not drawn)	M4 antag 34
CCN(CC)Cc1c(O)ccc2c(=O)c(-c3ccccc3)coc12	none
O=C(NNC(=O)c1cc2cc3ccccc3nc2s1)c1cccc(Cl)c1	CHRM4 PAM 30
N#Cc1ccccc1/C=C/C(=O)N1CCOCC1	M5 ag 33.6
CC(C)CC(=NNC(=O)c1ccncc1)c1cc(Cl)ccc1O	CHRM4 agonist 40.0, M5 ag 38.0
CC(C)CCn1nc(C(=O)OCC(=O)NC(C)c2ccccc2)c2ccccc2c1=O (stereo not drawn)	M5 antag 29
Cc1ccccc1C(=O)NCC(=O)NNC(=O)CCN1CCN(c2ccccc2)CC1	none
O=c1[nH]cnc2sc3c(c12)CCC3	none
CCc1cc(=O)oc2cc(C)cc(OCC(=O)NC(Cc3c[nH]c4ccc(O)cc34)C(=O)O)c12 (stereo not drawn)	CHRM4 PAM 20.8
CCN1CCN(CCNC(=O)c2ccc(/C=C3/Sc4ccccc4N(Cc4ccccc4C)C3=O)cc2)CC1	CHRM4 agonist 33
CCN(CC)S(=O)(=O)c1ccc(C(=O)OCC(=O)NCCN2C(=O)CSC2=O)cc1	none
COc1ccc(CCNC(=O)COc2ccc(S(=O)(=O)N3CCCC3)cc2)cc1	none
CCN(CC)CCC#CC1(O)c2ccccc2-c2ccccc21	M5 antag 87, M4 antag 73
